# Screens as filed in PubChem.
# core dimer inh: inhibitors of HCV core protein dimerization, primary screen, biochemical, TR-FRET, high-throughput. inhibition, % at 5 µM. actives 0.33% (n = 300,000). AID 1899, 2009. TR-FRET GST/Flag-core106 dimerization, 1536-well;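 active means inhibition above the mean of all tested compounds plus 3 SD, set per screening campaign, cut at about 45% in these data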
#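 Assay system: GST-tagged and Flag-tagged HCV core protein residues 1-106 / Times: compound-protein-antibody incubation 4 h at 22.5 °C / Signal: time-resolved FRET, ex 340 nm, em 617 and 671 nm / Evaluation: % inhibition based on acceptor/donor emission ratio / Benchmarks: wells lacking GST-core106 and wells with excess unlabelled core106 / Repeats: singlicate, one well per compound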
# NS3 helicase inh: inhibitors of HCV NS3 helicase, primary screen, biochemical, Cy5 molecular beacon fluorescence; Hepatitis C virus NS3 helicase; NS3 helicase DNA unwinding; inhibition, % at 10.9 µM; actives 0.56% (n = 290,000); AID 1800, 2009;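 active means inhibition above the mean of all tested compounds plus 3 SD, set per campaign, cut at about 35% in these data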
#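 System: HCV NS3 helicase fragment; control set: DMSO and thioflavine S; technique: Cy5 fluorescence at 0 and 60 min, beacon hairpin quenching; reagent: beacon DNA duplex substrate plus ATP; replicates: singlicate; schedule: 1 h reaction at 25 °C, ATP-initiated; medium: MOPS buffer pH 6.5 with MgCl2, DTT, Tween20, BSA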
# APOBEC3A inh: APOBEC3A ssDNA deaminase inhibitors, primary screen, selectivity assay for APOBEC3G inhibitor project, biochemical, FAM/TAMRA oligo cleavage fluorescence | DNA dC->dU-editing enzyme APOBEC-3A (Homo sapiens), P31941 | recombinant A3A, FAM/TAMRA ssDNA deamination fluorescence | inhibition, % at 20 µM | actives 0.41% (n = 330,000) | AID 493011, 2011;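 active means at least 40% inhibition at 20 µM here, with at most 30% in a related deaminase screen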
# Target sequence (P31941 whole entry, looked up): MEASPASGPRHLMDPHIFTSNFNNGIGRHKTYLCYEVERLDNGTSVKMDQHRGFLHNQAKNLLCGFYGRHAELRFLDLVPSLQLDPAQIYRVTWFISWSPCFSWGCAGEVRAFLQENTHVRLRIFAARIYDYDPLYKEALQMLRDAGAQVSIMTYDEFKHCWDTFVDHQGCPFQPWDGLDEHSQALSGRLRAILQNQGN
# ABHD5-PLIN5 inh: ABHD5-PLIN5 interaction inhibitors, primary screen, cell lysate, split luciferase complementation, luminescence | AID 602281, 2012 | Split G. princeps luciferase complementation, 4 h | Perilipin-5 (Homo sapiens) + 1-acylglycerol-3-phosphate O-acyltransferase ABHD5 (Homo … | actives 0.78% (n = 360,000) | inhibition, % at 4 µM;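 active means inhibition above the mean inhibition across every tested compound plus 3 SD, cut at about 22% in these data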
# A3G deaminase: APOBEC3G DNA deaminase inhibitors, primary screen, biochemical, fluorescence, single-stranded DNA substrate, uHTS | recombinant A3G, ssDNA deamination FAM/TAMRA fluorescence | inhibition, % at 20 µM | actives 0.28% (n = 330,000) | AID 493012, 2011;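 active means inhibition of at least 40% at 20 µM, with no more than 30% in the related APOBEC3A deaminase screen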
# Target sequence (Q9HC16 whole entry, looked up): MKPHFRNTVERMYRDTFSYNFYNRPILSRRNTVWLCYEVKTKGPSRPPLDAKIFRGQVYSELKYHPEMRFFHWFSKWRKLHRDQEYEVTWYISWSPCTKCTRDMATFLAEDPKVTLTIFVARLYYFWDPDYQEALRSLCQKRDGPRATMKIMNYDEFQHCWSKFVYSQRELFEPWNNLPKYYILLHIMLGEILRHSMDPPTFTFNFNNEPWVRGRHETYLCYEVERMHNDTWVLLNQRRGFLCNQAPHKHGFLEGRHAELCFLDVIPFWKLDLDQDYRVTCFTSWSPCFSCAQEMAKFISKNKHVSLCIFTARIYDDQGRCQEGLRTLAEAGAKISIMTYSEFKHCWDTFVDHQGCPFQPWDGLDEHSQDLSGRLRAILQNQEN
# PRMT1 FP inh: PRMT1 methyltransferase inhibitors, primary screen, biochemical, fluorescence polarization | actives 1.3% (n = 370,000) | recombinant PRMT1, activity-based probe fluorescence polarization | Protein arginine N-methyltransferase 1 (Homo sapiens), Q99873 | inhibition, % at 2.79 µM;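 active means inhibition above about 21% made by adding two undisclosed values, limit read from the data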
# PRMT1 inh conf: PRMT1 methyltransferase inhibitors, confirmation, biochemical, fluorescence polarization, triplicate. shares compounds with PRMT1 FP inh. recombinant His-PRMT1, activity-based probe fluorescence polarization. inhibition, % at 2.79 µM. actives 42% (n = 3,300). AID 687036, 2013;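 active means mean inhibition across replicates above the hit cutoff derived for the earlier primary screen, cut at about 22% in these data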
# Numbers stand for hits; - = inactive; . = no result given. Most compounds without a hit are left out; they make up all but 2.9% or so of the library.
SMILES,core dimer inh,NS3 helicase inh,APOBEC3A inh,ABHD5-PLIN5 inh,A3G deaminase,PRMT1 FP inh,PRMT1 inh conf
C=CCN(Cc1ccc(Cl)s1)C(=O)c1cc(S(=O)(=O)N2CCOCC2)ccc1F,.,.,-,-,-,-,.
CC(C)=CCC12Oc3cc(O)ccc3C1(O)Oc1cc(O)c([C@H]3C=C(C)CC(c4ccc(O)cc4O)[C@H]3C(=O)c3ccc(O)cc3O)c(O)c1C2=O (some centres undefined),-,.,-,.,-,.,.
CCc1c(C(C)S(=O)(=O)c2ccc(C)cc2)[nH]c(=O)n1-c1ccc(C)cc1 (centres undefined),-,-,-,-,-,34,-
O=[N+]([O-])c1ccc(C[n+]2cccc3ccc4cccnc4c32)cc1,-,-,-,-,-,-,.
CCc1[nH]c(=O)[nH]c1C(C)S(=O)(=O)c1ccc(C)cc1 (centres undefined),-,-,-,-,-,43,34
Cc1ccc2[nH]c(=O)c(C(c3nnnn3C3CCCC3)N3CCCc4ccccc43)cc2c1 (centres undefined),-,-,-,-,-,35,-
CC1(C(=O)NCc2cccnc2)CCN1C(=O)Cc1cccs1 (centres undefined),.,.,.,-,.,-,.
O=C(CSc1nnc(CNC(=O)c2cccs2)o1)Nc1ccccc1C(F)(F)F,-,-,-,-,-,-,.
Brc1ccc2nc(-c3ccccc3)c(Cc3ccsc3)n2c1,.,.,.,-,.,-,.
COC(=O)c1ccc(CN(C)S(=O)(=O)c2cccs2)cc1,-,-,-,-,-,-,.
COc1cc(C=Nn2c(-c3ccccc3F)n[nH]c2=S)ccc1OCc1ccccc1,.,.,.,.,.,-,.
CNC(=O)C1Cc2ccccc2CN1S(=O)(=O)c1cccs1 (centres undefined),-,-,-,-,-,-,.
Cc1cc(C)cc(NC(=O)[C@H](NC(=O)[C@@H]2Cc3ccccc3CN2)c2ccccc2)c1,-,-,-,-,-,.,.
C/C(=N/Nc1ccnc2cc(Cl)ccc12)c1ccc(O)cc1,-,.,-,-,-,37,-
COc1cc(C(=O)NCC2CCCO2)ccc1OCc1ccc(Cl)cc1Cl (centres undefined),-,.,-,-,-,-,.
S=C(Cc1cccnc1)N1CCOCC1,-,-,-,-,-,.,.
COc1ccc(Cc2ccccc2C(=O)O)cc1,.,.,.,-,.,-,.
Cc1cc2nc(-c3ccc(SCc4ccc(C(=O)O)cc4)nc3)[nH]c2cc1C,-,-,.,-,.,26,22
CCOC(=O)CNC(=S)N(CCCN1CCN(C)CC1)Cc1cccs1,-,-,-,-,-,-,.
CN(NC(=S)Nc1ccc(OC(F)F)cc1)C(=S)Nc1ccc(OC(F)F)cc1,-,-,-,-,-,44,-
CN1c2ccccc2Sc2cc(N)ccc21,-,-,-,-,-,29,-
O=C(CSC1=NCCN1)Nc1ccccc1[N+](=O)[O-],-,-,-,-,-,55,-
CN1CCN(NC(=O)CN2C(=O)S/C(=C\c3c(Cl)cccc3Cl)C2=O)CC1,-,-,-,-,-,26,-
CC[n+]1c(C=C2C=C(C)OC(C)=C2)sc2ccccc21,.,-,-,-,-,-,.
O=C1NCCCC2c3c(cc(Br)c(O)c3Br)OC12N1CCOCC1 (centres undefined),-,-,-,-,-,27,-
SMILES,core dimer inh,NS3 helicase inh,APOBEC3A inh,ABHD5-PLIN5 inh,A3G deaminase,PRMT1 FP inh,PRMT1 inh conf
COc1ccc(NCc2nc3ccccc3n2C)cc1,-,-,-,-,-,-,.
CCN=C1SC(CC(=O)NCc2ccccc2)C(=O)N1CC (centres undefined),-,-,-,-,-,78,-
c1ccc(N2CCN(c3cccc(-c4cc5ccccc5s4)n3)CC2)nc1,.,.,.,-,.,-,.
CC(=O)c1c(C)[nH]c(C(=O)N2CCN(c3ccccn3)CC2)c1C,-,-,-,-,-,-,.
Cn1c(=O)c2[nH]c(-c3ccccc3)c(O)c2n(C)c1=O,-,-,-,-,-,76,24
COc1ccc(S(=O)(=O)Nc2ccc3c(c2)[C@H]2C[C@H](CC(=O)NCC4CC4)O[C@@H](CO)[C@H]2O3)cc1,.,.,.,-,.,-,.
CCCS(=O)(=O)NC(=O)C1(C)CCCN(C(=O)COCc2ccccc2)C1 (centres undefined),.,.,.,-,.,-,.
Cc1ccc(CNC(=O)CCS(=O)(=O)c2cc(Br)cc3c2N(C(=O)C2CC2)CC3)o1,-,-,-,-,-,48,-
O=C(OCC#CCSc1nnc(-c2cccc3ccccc23)o1)c1ccc(SC(F)(F)F)cc1,.,.,.,.,.,-,.
CCOc1ccccc1NC(=O)/C=C/C(N)=O,-,-,-,-,-,61,47
Cn1c(N)c(C(=O)NCc2ccccc2)sc1=S,-,-,-,-,-,26,-
N=c1c2c(ncn1Cc1ccco1)Oc1c(ccc3ccccc13)C2c1ccccc1 (centres undefined),-,-,-,-,-,-,.
O=C(CSC1=NCCN1)Nc1cccc([N+](=O)[O-])c1,-,-,-,-,-,34,-
CCOC(=O)c1c(SCCN2CCCCC2)n(-c2ccccc2)c(=S)n(-c2ccccc2)c1=O,.,.,.,-,.,31,-
Cc1ccc(SCC(=O)OCC(=O)N(C)CC(=O)Nc2ccccc2Cl)cc1,-,.,-,-,-,-,.
COc1ccccc1CC(=O)c1ccccc1OC,.,.,.,-,.,-,.
O=C1NC(Cc2ccc(O)cc2)c2nc3ccc(Br)cc3c(=O)n2-c2ncccc21 (centres undefined),.,.,.,-,.,-,.
COc1ccc(-n2c(SCC(=O)Nc3ccccc3OC)nc(O)c(Cc3ccccc3)c2=O)cc1,-,-,-,-,-,30.4,22.4
Cc1ccc(NC(=O)CSC2=NCCN2)cc1,-,-,-,-,-,32,-
Cc1[nH][nH]c(=O)c1N=Nc1ccccc1Cl,-,-,-,-,-,-,.
CC[C@@]1(O)C(=O)OCc2c1cc1n(c2=O)Cc2cc3c(CN(C)C)c(O)ccc3nc2-1,-,.,-,-,-,107,109
CCSc1nc2sc3c(c2c(=O)[nH]1)CCc1ccccc1-3,-,-,-,-,-,-,.
N#C/C(=C\C=C\c1ccccc1[N+](=O)[O-])C(=O)NC1CCCCC1,-,-,-,-,-,.,.
